Yeast lifespan up: extends the lifespan of yeast | S. cerevisiae growth with nicotinamide, OD615; deaD strain in restrictive glucose medium | inhibition of the nicotinamide effect, % at 10 µM | hit rate 0.68% among 130,000 | AID 775;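 active = inhibition above a set limit, placed 3 SD over the median of all compounds, cut at about 26% in these data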;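 also: 0% = nicotinamide-treated wells and 100% = cells grown without nicotinamide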
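Test system: DeaD-strain S. cerevisiae / Buffer or medium: restrictive glucose medium / Also added: nicotinamide 1.5 mM / Doses: one concentration, 10 µM, DMSO 0.25% / Schedule: 48 h at 30 °C / Signal: OD615 measurement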
Measles CPE: protection of cells from measles virus; Measles virus-infected cells, CPE protection, absorbance; AID 841; hit rate 1.5% among 140,000; protection (pct of control), % at 4 µM; in the data active = protection mostly above about 24%, no sharp cut-off; inactive = mostly below about 26%
Phagocyt inh: blocks phagocytosis by macrophages. inhibition, % at 5 µM. J774A.1 macrophage IgG-bead phagocytosis, imaging. hit rate 0.07% among 110,000. AID 1029;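 active = inhibition above the mean of the plate negative controls plus 5 SD, cut at about 13% in these data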;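 also: phagocytic index as fraction of beads internalized from green versus red external bead signal; plate controls were DMSO negative control for no effect and cytochalasin-D positive control for full effect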
RAM inhibit: yeast RAM network inhibition | S. cerevisiae dse1pr::URA3 reporter, 5-FOA growth OD615, 2 d; analog-sensitive cbk1-as2 kinase mutant strain | inhibition, % at 50 µM | hit rate 1.8% among 190,000 | AID 868;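 active = inhibition above a set limit, 3 SD over mean compound inhibition, cut at about 8.4% in these data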;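 also: 0% = DMSO-only wells with no growth and 100% = 10 µM 1-NA-PP1 full growth; inhibition rescues growth on 5-FOA so higher OD means more RAM inhibition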
Yeast growth inh: yeast BB579 growth reduction in restrictive medium; S. cerevisiae BB579 growth, OD615, 48 h; inhibition, % at 10 µM; hit rate 0.51% among 140,000;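 active = inhibition above a set limit, 3 SD over the mean compound inhibition, cut at about 44% in these data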
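controls = amphotericin B 10 µg/mL, positive | assay system = DeaD yeast strain BB579 | schedule = 48 h compound exposure at 30 °C after 4 h preincubation | detection = OD615 turbidity measurement | medium = restrictive CSMM-D medium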
An asterisk follows results filed as active; x = no result shown. A selection: hits, their analogues and other compounds. The true share with any hit is near 3.6%.

SMILES	Yeast lifespan up	Measles CPE	Phagocyt inh	RAM inhibit	Yeast growth inh
CNC(=O)/C(C#N)=C/c1c(N2CC(C)OC(C)C2)nc2ccccn2c1=O (stereo not given)	2	6	x	3	-14
Cc1ccc(NC(=O)c2c([N+](=O)[O-])c(C(C)(C)C)nn2C)c(C)c1	6	14	-2	2	-26
CCOC(=O)C1=NN(c2ccccc2)C(=O)/C1=C\c1ccc(N(C)C)cc1	3	8	0	4	-40
CC1CCN(C(c2cccs2)c2nnnn2Cc2ccccc2)CC1 (stereo not given)	21	10	-2	3	-15
CCOC(=O)COc1ccccc1/C=C\[N+](=O)[O-]	44*	2	-10	-1	35
COC(=O)c1nn(-c2ccccc2)c2nnc(Cc3ccc(C)cc3)c(=O)n12	-1	10	1	4	-19
COC(=O)CSc1nnc(CNS(=O)(=O)c2ccc(Cl)cc2)n1C	-6	37*	-2	0	9
O=C(Cn1cc(C(=O)C2CC2)c2ccccc21)NCc1ccc2c(c1)OCO2	-19	7	x	3	-43
Cn1nnnc1SCC(=O)N1CCN(S(=O)(=O)c2ccc(Cl)cc2)CC1	x	x	x	3	x
Cc1cc(C)cc(NC(=O)c2cnn(-c3ccccc3)c2C2CCNCC2)c1	x	x	x	0	x
Cc1sc(NC(=O)Cc2ccc3c(c2)OCO3)nc1-c1ccc2c(c1)CCN2C(=O)c1cccc(F)c1	-2	53*	-6	4	-35
Cc1ccc(N/C(C(Cl)=C(Cl)Cl)=C(/Cl)[N+](=O)[O-])c(C)c1	48*	9	2	9.4*	-57
CC1Nc2nc(N(C)C)[nH]c(=O)c2NC1C (stereo not given)	6	3	-7	1	-15
N#Cc1ccccc1Cn1cc(/C=C/[N+](=O)[O-])c2ccccc21	35*	1	x	6	-2
CC1CCCN(c2ccc(C(=O)NCc3ccc4c(c3)OCO4)cc2[N+](=O)[O-])C1 (stereo not given)	4	17	-4	8.5*	-4
O=C(COC(=O)c1ccc(Cl)c(S(=O)(=O)N2CCc3ccccc3C2)c1)Nc1ncc(Cl)cc1Cl	4	5	-1	10*	-42
O=C(COC(=O)/C=C/c1ccccc1)NCc1ccccc1Cl	x	x	x	2	x
CC(C)C1N=C2c3ccccc3N=C(SCC(=O)NCCc3ccc(S(N)(=O)=O)cc3)N2C1=O (stereo not given)	-24	43*	x	2	17
C=C(C)COc1ccc2c(CC)cc(=O)oc2c1	x	x	x	-2	x
Cc1cc(SCC(=O)c2cccs2)nc2c(C)cccc12	-13	6	x	8.9*	-45
Cc1c(C(=O)OC(C)C)sc(N)c1C(=O)OC(C)C	-4	6	-7	3	-27
COc1ccc2[nH]c3c(Cl)ncnc3c2c1	-8	13	-6	0	56*
COc1ccc2c(C)nc(Nc3nc(C)c(C)c(=O)[nH]3)nc2c1	-7	1	0	0	59*
CCOc1ccccc1-n1nnnc1SCC(=O)NCc1ccco1	x	x	x	2	x
CCCC(=O)Nc1cc(C(=O)O)ccc1Sc1ccccc1	x	x	x	3	x
SMILES	Yeast lifespan up	Measles CPE	Phagocyt inh	RAM inhibit	Yeast growth inh
Cc1ccccc1C(=O)N1CCc2cc(-c3nc(NC(=O)Cc4ccc5c(c4)OCO5)sc3C)ccc21	-2	62*	9	5	-26
O=c1c2ccccc2nc(SCc2cccc(F)c2)n1C1CCCC1	0	9	-9	11*	-48
O=C1CN(c2ccc(Cl)cc2)C2(CCCCC2)S1	-1	3	-9	1	-15
CCCCCCC1C(C#N)=C(N)OC2=C1C(=O)CC(C)(C)C2 (stereo not given)	40*	13	x	4	-19
CCOC(=O)/C(=N\Nc1ccccc1)c1csc(Nc2ccc(C)cc2)n1	-2	8	0	10*	-1
N#Cc1c(-c2ccccc2)c(-c2ccccc2)nn(CC(=O)NNC(=O)Nc2ccccc2)c1=O	62*	7	x	4	-10
Cc1ccc2cc(C#N)c(SCC(=O)N3CCCc4ccccc43)nc2c1C	-2	1	x	9.2*	-48
Oc1ccc(N=Nc2nc(-c3ccccc3)c(-c3ccccc3)[nH]2)cc1	-3	26	-6	8.8*	-5
Oc1ccccc1-c1nc(/C=C/c2ccccc2)nn1-c1ccccc1	-4	5	5	5	-23
CCCCC(CCC(=O)O)(C(=O)OCC)c1csc(Nc2ccc(C)cc2)n1 (stereo not given)	x	x	x	4	x
Cc1cc(C)cc(OCC(=O)NCc2nc(-c3ccccc3)no2)c1	-21	6	23*	7	-52

Screens (PubChem)
